Measurements taken from ChEMBL document CHEMBL1938329, “The discovery of potent, selective, and orally active pyrazoloquinolines as PDE10A inhibitors for the treatment of Schizophrenia” (Bioorg Med Chem Lett, 2012).
Activity calls are given as the source filed them. The rule behind the calls is not given here.

How the values were obtained:
[1] = target: cAMP and cAMP-inhibited cGMP 3',5'-cyclic phosphodiesterase 10A (Homo sapiens, UniProt Q9Y233); assay: Inhibition of recombinant human PDE10A using [3H]cAMP as substrate by scintillation proximity assay
cAMP and cAMP-inhibited cGMP 3',5'-cyclic phosphodiesterase 10A, sequence (Q9Y233 whole entry): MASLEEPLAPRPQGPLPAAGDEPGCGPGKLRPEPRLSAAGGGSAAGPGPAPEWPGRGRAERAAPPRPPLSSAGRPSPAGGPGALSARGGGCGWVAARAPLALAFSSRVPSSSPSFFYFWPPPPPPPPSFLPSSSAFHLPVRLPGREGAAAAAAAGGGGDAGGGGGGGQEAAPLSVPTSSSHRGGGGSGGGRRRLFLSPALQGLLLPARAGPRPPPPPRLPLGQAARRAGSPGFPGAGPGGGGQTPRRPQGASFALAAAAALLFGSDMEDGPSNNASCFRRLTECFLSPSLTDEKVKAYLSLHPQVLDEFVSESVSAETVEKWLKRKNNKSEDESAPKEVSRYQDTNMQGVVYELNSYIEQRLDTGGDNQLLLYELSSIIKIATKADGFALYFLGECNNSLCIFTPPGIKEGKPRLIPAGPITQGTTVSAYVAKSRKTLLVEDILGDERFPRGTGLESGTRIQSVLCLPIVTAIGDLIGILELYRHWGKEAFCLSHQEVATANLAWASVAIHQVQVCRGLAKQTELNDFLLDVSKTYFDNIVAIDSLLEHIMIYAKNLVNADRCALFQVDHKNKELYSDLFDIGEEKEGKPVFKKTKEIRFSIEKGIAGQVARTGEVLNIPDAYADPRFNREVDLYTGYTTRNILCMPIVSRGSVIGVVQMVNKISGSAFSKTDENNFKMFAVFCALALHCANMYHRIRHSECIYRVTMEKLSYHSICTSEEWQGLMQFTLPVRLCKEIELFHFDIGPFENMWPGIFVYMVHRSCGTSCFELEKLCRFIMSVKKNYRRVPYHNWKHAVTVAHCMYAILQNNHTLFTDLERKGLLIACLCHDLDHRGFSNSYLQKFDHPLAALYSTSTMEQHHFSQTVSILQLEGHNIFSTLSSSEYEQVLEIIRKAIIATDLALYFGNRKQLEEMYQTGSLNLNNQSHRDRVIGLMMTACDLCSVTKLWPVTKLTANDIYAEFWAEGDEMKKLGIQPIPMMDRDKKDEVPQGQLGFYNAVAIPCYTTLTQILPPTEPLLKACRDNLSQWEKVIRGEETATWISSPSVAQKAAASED
Outline: (§1)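 Scintillation proximity assay with [³H]cAMP as substrate, measuring hydrolysis of cAMP to AMP by recombinant human PDEs 1–11. Ki values are means of at least two experiments.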

Rattus norvegicus [2] = assay: Antipsychotic activity in CD rat assessed as inhibition of MK-801-induced hyperactivity at 30 mg/kg, po relative to control; type: functional, organism-based; set-up: dose 30 mg/kg
Outline: (§2)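 Male CD rats habituated to locomotor activity chambers 24 h before testing. On test day, MK-801 (0.3 mg/kg, sc) co-administered with PDE10 inhibitor (po), then rats placed in apparatus. Inhibition expressed as percent of activity in inhibitor + MK-801 group relative to vehicle + MK-801 group.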

[3] = Drug uptake in rat brain at 10 mg/kg, po after 6 hrs; type: ADME, organism-based; set-up: dose 10 mg/kg, route oral; conditions: read-out: Drug uptake
Outline: (§3)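 Rat cassette-accelerated rapid screen, 10 mg/kg oral. Plasma exposure measured over 0–6 h. Brain drug concentration taken at 6 h. Brain/plasma ratio is brain over plasma drug concentration at 6 h.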

[4] = AUC (0 to 6 hrs) in rat at 10 mg/kg, po; type: ADME, organism-based; set-up: time < 6 hr, dose 10 mg/kg, route oral; conditions: plasma; outline: as §3
[5] = Drug uptake in CD rat brain at 30 mg/kg, po after 1 hr; type: ADME, organism-based; set-up: dose 30 mg/kg, route oral; conditions: read-out: Drug uptake
[6] = target: cGMP-specific 3',5'-cyclic phosphodiesterase (Homo sapiens, UniProt O76074); assay: Inhibition of recombinant human PDE5A using [3H]cAMP as substrate by scintillation proximity assay; outline: as §1
Phosphodiesterase 1 = Phosphodiesterase 1 (Homo sapiens, UniProt P54750+Q01064+Q14123); assay: Inhibition of recombinant human PDE1 using [3H]cAMP as substrate by scintillation proximity assay; type: protein assay; outline: as §1
[7] = Ratio of drug level in brain to plasma in rat at 10 mg/kg, po at 6 hrs; type: ADME, organism-based; set-up: dose 10 mg/kg, route oral; conditions: read-out: BPR; outline: as §3
[8] = Clearance in human hepatocytes assessed per million of cells; type: ADME, cell-based, Hepatocyte; conditions: read-out: CLH
[9] = Clearance in cebus monkey hepatocytes assessed per million of cells; type: ADME, cell-based, Hepatocyte; conditions: cebus capucinus, read-out: CLH
Phosphodiesterase 4 = Phosphodiesterase 4 (Homo sapiens, UniProt P27815+Q08499+Q07343+Q08493); assay: Inhibition of recombinant human PDE4 using [3H]cAMP as substrate by scintillation proximity assay; type: protein assay; outline: as §1
[10] = target: High affinity cGMP-specific 3',5'-cyclic phosphodiesterase 9A (Homo sapiens, UniProt O76083); assay: Inhibition of recombinant human PDE9 using [3H]cAMP as substrate by scintillation proximity assay; outline: as §1
High affinity cGMP-specific 3',5'-cyclic phosphodiesterase 9A, sequence (O76083 whole entry): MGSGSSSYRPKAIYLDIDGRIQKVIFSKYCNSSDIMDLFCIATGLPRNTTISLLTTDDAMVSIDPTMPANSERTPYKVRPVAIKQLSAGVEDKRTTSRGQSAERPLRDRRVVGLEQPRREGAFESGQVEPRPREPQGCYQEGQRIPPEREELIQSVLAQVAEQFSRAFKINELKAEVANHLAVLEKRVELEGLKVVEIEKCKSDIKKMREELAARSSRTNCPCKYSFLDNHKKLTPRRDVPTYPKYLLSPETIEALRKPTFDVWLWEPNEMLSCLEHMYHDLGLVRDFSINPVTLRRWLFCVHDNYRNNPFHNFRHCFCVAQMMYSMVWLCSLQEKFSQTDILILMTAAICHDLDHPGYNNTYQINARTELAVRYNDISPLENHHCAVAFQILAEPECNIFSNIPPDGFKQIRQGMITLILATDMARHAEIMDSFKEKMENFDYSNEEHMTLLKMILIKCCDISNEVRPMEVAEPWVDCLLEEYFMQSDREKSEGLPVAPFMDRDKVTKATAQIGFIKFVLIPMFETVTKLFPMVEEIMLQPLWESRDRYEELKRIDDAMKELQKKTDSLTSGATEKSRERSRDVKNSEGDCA

Phosphodiesterase 8 = Phosphodiesterase 8 (Homo sapiens, UniProt O95263+O60658); assay: Inhibition of recombinant human PDE8 using [3H]cAMP as substrate by scintillation proximity assay; type: protein assay; outline: as §1
Phosphodiesterase 7 = Phosphodiesterase 7 (Homo sapiens, UniProt Q13946+Q9NP56); assay: Inhibition of recombinant human PDE7 using [3H]cAMP as substrate by scintillation proximity assay; type: protein assay; outline: as §1
[11] = target: Dual 3',5'-cyclic-AMP and -GMP phosphodiesterase 11A (Homo sapiens, UniProt Q9HCR9); assay: Inhibition of recombinant human PDE11 using [3H]cAMP as substrate by scintillation proximity assay; outline: as §1
Dual 3',5'-cyclic-AMP and -GMP phosphodiesterase 11A, sequence (Q9HCR9 whole entry): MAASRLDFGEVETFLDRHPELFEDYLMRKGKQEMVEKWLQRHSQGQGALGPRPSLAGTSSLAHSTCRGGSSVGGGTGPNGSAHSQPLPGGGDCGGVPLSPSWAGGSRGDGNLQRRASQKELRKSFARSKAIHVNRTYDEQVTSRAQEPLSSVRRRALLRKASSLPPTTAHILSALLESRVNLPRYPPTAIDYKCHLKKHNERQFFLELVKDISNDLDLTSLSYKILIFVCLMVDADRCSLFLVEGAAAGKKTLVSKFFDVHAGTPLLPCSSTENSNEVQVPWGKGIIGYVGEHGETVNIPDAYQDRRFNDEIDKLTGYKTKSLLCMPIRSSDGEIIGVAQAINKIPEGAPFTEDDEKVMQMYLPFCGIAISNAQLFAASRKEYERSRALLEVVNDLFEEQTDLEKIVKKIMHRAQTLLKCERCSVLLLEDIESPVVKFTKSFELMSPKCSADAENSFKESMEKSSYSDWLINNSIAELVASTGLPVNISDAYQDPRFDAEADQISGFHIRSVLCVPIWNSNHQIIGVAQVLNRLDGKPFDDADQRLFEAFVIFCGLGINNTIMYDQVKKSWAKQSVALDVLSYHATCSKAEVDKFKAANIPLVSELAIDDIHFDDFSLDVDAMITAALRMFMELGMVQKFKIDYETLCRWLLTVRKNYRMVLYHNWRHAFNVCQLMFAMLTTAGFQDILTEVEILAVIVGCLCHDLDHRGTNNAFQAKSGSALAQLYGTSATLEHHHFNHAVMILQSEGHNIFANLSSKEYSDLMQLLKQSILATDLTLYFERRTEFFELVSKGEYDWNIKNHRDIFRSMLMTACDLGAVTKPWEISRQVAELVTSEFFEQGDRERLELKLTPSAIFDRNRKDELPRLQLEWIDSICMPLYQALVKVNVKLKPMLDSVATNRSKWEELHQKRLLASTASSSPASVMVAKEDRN

[12] = Efflux ratio of permeability in human Caco2 cells; type: ADME, cell-based; conditions: Caco-2
[13] = AUC in dog at 2 mg/kg, po; type: ADME, organism-based, Canis lupus familiaris; set-up: dose 2 mg/kg, route oral; conditions: plasma
Rattus norvegicus [14] = species on record: Rattus norvegicus; assay: Sedative activity in rat assessed as hypolocomotion by spontaneous locomotor activity test; type: organism-based; conditions: in vivo
Outline: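 Hypolocomotion assessed in rats by spontaneous locomotor activity test, run to distinguish reversal of MK-801-induced behaviour from compound-induced hypolocomotion; ED₅₀ derived.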

[15] = Clearance in dog hepatocytes assessed per million of cells; type: ADME, cell-based, Canis lupus familiaris, Hepatocyte; conditions: read-out: CLH
Rattus norvegicus [16] = assay: Antipsychotic activity in po dosed CD rat assessed as inhibition of MK-801 induced hyperactivity relative to control; type: functional; outline: as §2
[17] = target: cGMP-dependent 3',5'-cyclic phosphodiesterase (Homo sapiens, UniProt O00408); assay: Inhibition of recombinant human PDE2 using [3H]cAMP as substrate by scintillation proximity assay; outline: as §1
cGMP-dependent 3',5'-cyclic phosphodiesterase, sequence (O00408 whole entry): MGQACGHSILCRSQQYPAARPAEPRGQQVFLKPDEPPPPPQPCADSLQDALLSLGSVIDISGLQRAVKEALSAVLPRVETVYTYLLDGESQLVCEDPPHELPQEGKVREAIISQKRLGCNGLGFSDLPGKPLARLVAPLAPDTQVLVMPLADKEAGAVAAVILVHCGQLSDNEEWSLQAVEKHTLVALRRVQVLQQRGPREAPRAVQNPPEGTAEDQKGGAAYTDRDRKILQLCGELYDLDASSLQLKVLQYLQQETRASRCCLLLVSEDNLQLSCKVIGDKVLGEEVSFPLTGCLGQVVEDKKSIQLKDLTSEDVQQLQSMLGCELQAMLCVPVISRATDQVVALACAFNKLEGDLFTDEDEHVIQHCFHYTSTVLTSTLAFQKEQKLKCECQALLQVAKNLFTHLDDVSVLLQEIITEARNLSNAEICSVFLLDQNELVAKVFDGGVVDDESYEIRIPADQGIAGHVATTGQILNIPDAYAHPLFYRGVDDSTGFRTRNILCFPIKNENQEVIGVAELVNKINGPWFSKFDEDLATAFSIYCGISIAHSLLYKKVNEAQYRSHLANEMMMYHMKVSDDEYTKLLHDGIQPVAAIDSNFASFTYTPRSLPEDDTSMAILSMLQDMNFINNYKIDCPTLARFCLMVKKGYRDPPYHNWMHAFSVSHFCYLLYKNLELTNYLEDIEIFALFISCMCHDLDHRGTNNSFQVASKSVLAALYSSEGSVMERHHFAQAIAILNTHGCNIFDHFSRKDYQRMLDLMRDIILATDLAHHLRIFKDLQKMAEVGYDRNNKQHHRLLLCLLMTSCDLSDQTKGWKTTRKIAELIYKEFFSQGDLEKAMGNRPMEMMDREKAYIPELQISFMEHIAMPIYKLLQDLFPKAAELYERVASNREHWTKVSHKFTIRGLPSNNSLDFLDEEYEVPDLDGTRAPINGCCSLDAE

Phosphodiesterase 6 = assay: Inhibition of recombinant human PDE6 using [3H]cAMP as substrate by scintillation proximity assay; type: protein assay; outline: as §1
Phosphodiesterase 3 = Phosphodiesterase 3 (Homo sapiens, UniProt Q14432+Q13370); assay: Inhibition of recombinant human PDE3 using [3H]cAMP as substrate by scintillation proximity assay; type: protein assay; outline: as §1
[18] = Clearance in rat hepatocytes assessed per million of cells; type: ADME, cell-based, Hepatocyte; conditions: read-out: CLH
[19] = Plasma protein binding in rat; type: ADME, cell-free; conditions: read-out: PPB (converted)

In the case of `COc1cc(C)c2nc3[nH]nc(C)c3c(NCCC3CCOCC3)c2c1`, the Ki [1] is reported as 409 nM.

Work on `COc1cc(C)c2nc3[nH]nc(C)c3c(N3CCCCC3)c2c1` yielded a Ki [1] of 363 nM.

In the case of `COc1cc(C)c2nc3[nH]nc(C)c3c(N3CCN(C(N)=O)[C@@H](C)C3)c2c1`, the inhibition (Rattus norvegicus [2]) is reported as “inactive”, the concentration at 6 h [3] is reported as < 10 ng/g and the Ki [1] is reported as 3.3 nM. It also gave an AUC(0-t) at 6 h [4] of 9.5 µM·h and a concentration at 1 h [5] of 27 ng/g.

For `COc1cc(C)c2nc3[nH]nc(C)c3c(N3CCC(N)CC3)c2c1`, the concentration at 6 h [3] was < 10 ng/g and the Ki [1] was 1 nM.

In the case of `COc1cc(C)c2nc3[nH]nc(C)c3c(NC3CCOCC3)c2c1`, the Ki [6] is reported as 17300 nM, the Ki (Phosphodiesterase 1) is reported as “>= 4793 nM” and the Kp at 6 h [7] is reported as 0.7. The hepatocyte CLint [8] was 1.7 µL/min/1e6 cells, the hepatocyte CLint [9] was 54 µL/min/1e6 cells and the Ki (Phosphodiesterase 4) was “>= 4793 nM”. For the same compound, the concentration at 6 h [3] was 1100 ng/g, the Ki [10] was ≥ 4790 nM and the Ki (Phosphodiesterase 8) was “>= 4793 nM”. For the same compound, the Ki [1] was 12 nM, the Ki (Phosphodiesterase 7) was “>= 4793 nM” and the Ki [11] was ≥ 4790 nM. For the same compound, the efflux ratio [12] was 0.7, the AUC [13] was 12.5 µM·h and the ED50 (Rattus norvegicus [14]) was 23 mg/kg. It also gave a hepatocyte CLint [15] of 0.8 µL/min/1e6 cells, an ED50 (Rattus norvegicus [16]) of 4 mg/kg and an AUC(0-t) at 6 h [4] of 11.8 µM·h. The Ki [17] was ≥ 4790 nM, the Ki (Phosphodiesterase 6) was 278 nM and the Ki (Phosphodiesterase 3) was “>= 4793 nM”. The hepatocyte CLint [18] was 2.9 µL/min/1e6 cells and the fraction unbound [19] was 0.07.

`Cc1n[nH]c2nc3ccc(Cl)cc3c(N3CCNCC3)c12` gave a Ki [1] of 419 nM.

`COc1cc(C)c2nc3[nH]nc(C)c3c(N3CCCNCC3)c2c1` gave a Ki [1] of 15 nM.

In the case of `COc1cc(C)c2nc3[nH]nc(C)c3c(N3CCC(O)CC3)c2c1`, the concentration at 6 h [3] is reported as < 10 ng/g and the Ki [1] is reported as 14 nM.

Compound `COc1cc(C)c2nc3[nH]nc(C)c3c(NCC3CCNCC3)c2c1` has a Ki [1] of 15 nM and a Ki (Phosphodiesterase 6) of 14782 nM.

`COc1cc(C)c2nc3[nH]nc(C)c3c(N3CCOCC3)c2c1` showed a Ki [1] of 23 nM.

With `COc1cc(C)c2nc3[nH]nc(C)c3c(N(C)C3CCOCC3)c2c1` the Ki [1] was 41 nM and the Ki (Phosphodiesterase 6) was 7383 nM.

Work on `Cc1cc(Cl)cc2c(N3CCNCC3)c3c(C)n[nH]c3nc12` yielded a Ki [1] of 35 nM and an AUC(0-t) at 6 h [4] of 0.14 µM·h.

For `COc1cc(C)c2nc3[nH]nc(C)c3c(N3CCC(C(N)=O)CC3)c2c1`, the concentration at 6 h [3] was < 10 ng/g and the Ki [1] was 3 nM.

For `COc1cc(C)c2nc3[nH]nc(C)c3c(NCc3ccncc3)c2c1`, the Ki [1] was 0.6 nM and the Ki (Phosphodiesterase 6) was 211 nM.

`Cc1n[nH]c2nc3ccccc3c(N3CCNCC3)c12` showed a Ki [1] of 550 nM.
